Source: PubChem BioAssay
Myeloid diff MLP: compounds promoting myeloid differentiation; actives 1% (n = 360,000); calls only at 10 µM; AID 624256; ER-HoxA9 myeloid progenitors, lysozyme-GFP differentiation, flow cytometry;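 active = normalized GFP-positive differentiation at or above the plate's own cutoff, the solvent-only control mean plus 3 SD; inconclusive = no clear call, values can overlap the other calls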;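 note: cells exposed to compound for four days before flow analysis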
MT1-MMP act inh: MT1-MMP (human) activation inhibition | P50281 | HT1080 RFP-PRO-GFP cells, GFP/RFP ratio fluorescence, overnight; percent of plate control window, DMSO zero | GFP/RFP ratio change, % at 20 µM | actives 0.061% (n = 360,000) | AID 651647;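 active = GFP/RFP ratio change of at least 30% with cell ATP level not reduced by more than half and red fluorescence within 50% of control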
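Assay system: HT1080 cells carrying an RFP-PRO-GFP reporter | Dosing: Single dose of 20 µM compound, 1% DMSO final | Incubation: Cells overnight before dosing, compound overnight, 37 °C, 5% CO2 | Evaluation: GFP/RFP fluorescence ratio | Control set: DMSO and RFP-L50D-GFP cell wells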
SENP1 inh: inhibitors of human SENP1 SUMO protease catalytic domain; recombinant SENP1 catalytic domain, CyPet-SUMO1-YPet FRET cleavage; actives 0.21% (n = 360,000); Q9P0U3; inhibition, % at 10 µM;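 active = inhibition at least 30% at 10 µM, raw YFP signal under a set limit, fluorescence ratio 0.5 to 1.5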
Target sequence (Q9P0U3 419-644 limits assumed): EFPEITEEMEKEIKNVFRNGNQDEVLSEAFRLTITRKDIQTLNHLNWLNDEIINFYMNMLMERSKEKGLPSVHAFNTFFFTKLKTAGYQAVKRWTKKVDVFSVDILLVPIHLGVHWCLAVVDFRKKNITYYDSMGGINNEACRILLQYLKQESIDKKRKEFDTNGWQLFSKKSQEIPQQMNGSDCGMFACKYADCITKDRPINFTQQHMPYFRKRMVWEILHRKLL
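system = hSENP1 catalytic domain, recombinant | reagent = SFCypet-SUMO1-SFYpet substrate at 25 nM | doses = one dose per compound, 10 µM, 0.5% DMSO | incubation = enzyme reaction for 50 min at room temperature, dark | measured by = FRET, CFP and YFP emission | controls = no-enzyme low, enzyme-DMSO high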
DAGLB inh: blocks human DAGLB lipase activity; HEK293T DAGLB membrane lysate, EnzChek fluorogenic substrate; Q8NCG7; actives 0.059% (n = 340,000); inhibition, % at 5.17 µM; in the data active = inhibition above about 34%
beta cell repl: induces beta-cell replication in MIN6 cells; MIN6 cells proliferation, ATPlite luminescence, 48 h; cells starved in 0.2% serum; 100% = growth in 10% serum; proliferation, % at 10 µM; actives 0.29% (n = 330,000);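 active = compounds whose signal lies at least 3.5 SD above the mean of all wells on their plate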
NRP1-CendR mod: alters CendR peptide binding to human NRP-1; O14786; FAM-RPARPAR peptide binding to NRP-1, fluorescence polarization; inhibition, % at 25 µM; actives 0.85% (n = 360,000); AID 602438;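 active = inhibition or corrected inhibition above about 18%, plus a signal ratio from 0.5 to 1.5, limit read from the data, passing the limit was not always enough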
A number is an active result; i = inactive; ? = inconclusive; nt = no result shown; + = active, no number. Hits are enriched below; roughly 2.4% of the tested compounds scored in any of these assays.

SMILES	Myeloid diff MLP	MT1-MMP act inh	SENP1 inh	DAGLB inh	beta cell repl	NRP1-CendR mod
CC(=O)OCCNc1cc(Sc2nc3ccccc3[nH]2)c2nonc2c1[N+](=O)[O-]	+	i	i	i	nt	i
CCC(=O)N1CCc2cc(S(=O)(=O)CCC(=O)Nc3ccc(F)c(F)c3)ccc21	i	i	i	i	i	i
CCOC(=O)c1c(C)[nH]c(C(=O)/C(C#N)=C/c2ccc(OC)c(OC)c2)c1C	+	i	i	i	i	i
COc1ccc(NC(=O)/C(C#N)=C\c2ccc(N3CCOCC3)o2)cc1	i	i	i	i	i	i
COc1cc(N2CCCC2)c(OC)cc1/C=C1/NC(=S)NC1=O	+	i	i	i	i	i
Cc1ccc2c(c1)c1c3n2CCN(CC#N)C3CCC1 (stereo unspecified)	i	i	i	i	i	i
CCc1nc(Nc2ccc(OC)cc2OC)c2oc3ccccc3c2n1	i	i	i	i	i	i
NC1=NC(=Nc2cccc(S(N)(=O)=O)c2)c2ccccc21	i	i	i	i	i	i
COc1ccc(OCC(=O)Nc2c3c(nn2C(C)(C)C)CS(=O)(=O)C3)cc1	+	i	i	i	i	i
COc1cccc(OCCOCCN(C)CCO)c1	+	i	i	i	i	i
Cc1cc(C)c[n+](-c2[nH]c(=O)sc2/C=N/NC([S-])=Nc2ccccc2)c1	i	i	33	i	i	47
CCCCNc1c(NC(C)=O)c(=O)oc2ccccc12	i	i	i	i	i	i
COC(=O)c1ccc(Cn2nnc3c(=O)[nH]c(C4CCCN(S(=O)(=O)c5cccc(Cl)c5)C4)nc32)cc1 (stereo unspecified)	i	i	i	i	i	27
Cc1cc(=O)n2nc(N3CCCC(C(=O)NC4CCCCC4C)C3)sc2n1 (stereo unspecified)	i	i	i	i	i	i
COc1ccc(OC)c(S(=O)(=O)N(C)CC(=O)Nc2ccc3c(c2)OCCO3)c1	i	i	i	i	i	i
CCOC(=O)c1cnc2c(-c3cccc(Br)c3)cnn2c1C	i	i	i	i	i	i
CCC(C)(NC=O)C(=O)Nc1c(C)cccc1C (stereo unspecified)	i	i	i	i	i	26
CCN1CCc2c(sc(NC(=O)c3ccc(C(=O)c4ccccc4)cc3)c2C(N)=O)C1	i	i	i	i	i	i
COCCn1c(=S)[nH]c2cc(C(=O)NC3CCCCC3C)ccc2c1=O (stereo unspecified)	i	i	i	i	nt	i
CC(=O)c1cc(C(=O)N2CCc3c([nH]c4ccccc34)C2C2CCCCC2)[nH]n1 (stereo unspecified)	+	i	i	i	i	i
S=C(Nc1ccc2nsnc2c1)N1CCCCCC1	i	i	i	i	i	44.6
COc1ccc(C2C(C(=O)Nc3ccc(F)cc3)=C(C)Nc3nc(CCCO)nn32)cc1 (stereo unspecified)	i	i	i	i	i	20.3
COc1ccccc1C(=O)NNC(=O)c1ccc(NC(=O)C(C)C)cc1	i	i	i	i	nt	i
COC(=O)NCN1C(=O)C2C3C=CC(C3)C2C1=O (stereo unspecified)	i	i	i	i	i	i
COC(=O)C1C2CC3c4[nH]c5cc(OC)ccc5c4CCN3CC2CC(OC2CCCCO2)C1OC (stereo unspecified)	+	i	i	i	nt	i
O=C(Nc1ccc(Cl)c(-c2nc3ccccc3[nH]2)c1)c1ccc2c(c1)OCO2	+	i	i	i	i	i
COCCN(C(=O)CNC(=O)c1cccs1)C(C(=O)NC1CCCC1)c1cccs1 (stereo unspecified)	i	i	i	i	i	19
CCC(C)n1c(=S)[nH]c2ccccc2c1=O (stereo unspecified)	i	i	i	i	i	28
CCOC(=O)c1ccc(NC(=O)c2ccccc2)cc1	i	i	i	i	i	23
COc1cccc(-c2nc(CS(=O)(=O)CC(=O)NCCCN3CCN(C)CC3)c(C)o2)c1	i	i	i	i	i	i
